These results are taken from ChEMBL document CHEMBL1148008, “Antimicrobial and cytotoxic activity of agelasine and agelasimine analogs” (Bioorg Med Chem, 2007).

Converted amounts (≈) assume the structure as drawn. Some results are limits rather than exact numbers.

Experiment [1] relates to Mycobacterium tuberculosis. The experiment in a line: Antimicrobial activity against Mycobacterium tuberculosis after 20 hrs by broth microdilution method. The class given is functional.
Experiment [2] has as its system U-937/GTB. The experiment in a line: Cytotoxicity against U937 GTB cells. Conditions: Homo sapiens. The format is functional, cell-based. The method, boiled down:
(§1)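 Fluorometric microculture cytotoxicity assay (FMCA) read-out; IC50 values reported.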

Experiment [3] concerns Bacteroides thetaiotaomicron. The experiment is described as follows: Antibacterial activity against Bacteroides thetaiotaomicron after 20 hrs by broth microdilution method. The format is functional.
Experiment [4] deals with Escherichia coli. The experiment in a line: Antibacterial activity against Escherichia coli ATCC 25922 after 20 hrs by broth microdilution method. The class given is functional. Conditions: ATCC 25922, 20 h. The method, boiled down: (§2)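 Strains grown 24 h at 35 °C on tryptone-soya agar. Colonies suspended in saline to 0.5 McFarland, then diluted 1:10 in Mueller-Hinton broth (~10⁷ CFU/mL). Inoculum added to twofold dilutions in broth (final 0.125–32 µg/mL) in triplicate. Incubated aerobically at 35 °C for 20 h. MIC is the lowest concentration giving complete growth inhibition. Repeated at least once; gentamycin/streptomycin served as QC.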

Experiment [5] concerns Bacteroides fragilis. The experiment is described as follows: Antibacterial activity against Bacteroides fragilis after 20 hrs by broth microdilution method. The format is functional.
A short description of experiment [6]: Cytotoxicity against RPMI 8226/s cells. The format is functional, cell-based. To be noted: Homo sapiens, RPMI8226/S. The method, boiled down: as §1
In experiment [7] the test system is ACHN. The experiment is described as follows: Cytotoxicity against ACHN cells. The format is functional, cell-based. Conditions: Homo sapiens. The method in brief:
as §1

Experiment [8] relates to Staphylococcus aureus. The experiment in a line: Antibacterial activity against Staphylococcus aureus ATCC 25923 after 20 hrs by broth microdilution method. The class given is functional. To be noted: ATCC 25923, 20 h. The method in brief: as §2
Experiment [9] deals with Mycobacterium tuberculosis. The experiment in a line: Antimicrobial activity against Mycobacterium tuberculosis at 6.25 ug/mL after 20 hrs by broth microdilution method. The format is functional.
A short description of experiment [10]: Cytotoxicity against CEM/s cells. The class given is functional, cell-based. To be noted: Homo sapiens. The method, boiled down:
as §1

Experiment [11] concerns Pichia kudriavzevii. The experiment in a line: Antifungal activity against Candida krusei ATCC 6258. The class given is functional.
In experiment [12] the test system is Streptococcus pyogenes. The experiment in a line: Antibacterial activity against Streptococcus pyogenes after 20 hrs by broth microdilution method. The class given is functional.
Experiment [13] relates to Pseudomonas aeruginosa. The experiment is described as follows: Antibacterial activity against Pseudomonas aeruginosa after 20 hrs by broth microdilution method. The format is functional.
Experiment [14] has as its system Enterococcus faecalis. The experiment in a line: Antimicrobial activity against Enterococcus faecalis after 20 hrs by broth microdilution method. The format is functional.

As to `CC(C)=CCC/C(C)=C\CC/C(C)=C/C[n+]1cn(C)c2nc[nH]/c(=N\OCc3ccccc3)c21`, the MIC in experiment [1] was found to be 3.13 µg/mL; in experiment [3], 4 µg/mL; in [4], 12 µg/mL; in experiment [5], 4 µg/mL; in experiment [8], 8 µg/mL. For the same compound, the IC50 stood at 7.55 µM in experiment [2], 6.76 µM in experiment [6], 25.2 µM in experiment [7] and 10 µM in experiment [10]. The same compound came in with an inhibition at 6.25 µg/mL in experiment [9] of 99%.

As to `CO/N=c1\[nH]cnc2c1[n+](C/C=C(\C)CC/C=C(/C)CCC=C(C)C)cn2C`, the MIC in experiment [1] was determined as 3.13 µg/mL; in experiment [3] it was 16 µg/mL; in [4] it was 16 µg/mL; in experiment [5], 32 µg/mL; in experiment [8] it was 6 µg/mL. Also, the IC50 in [2] worked out at 1.4 µM; in [6], 0.736 µM; in experiment [7], 28.7 µM; in experiment [10], 1.23 µM. Further, testing at 6.25 µg/mL in experiment [9] gave an inhibition of 98%.

For the compound `CC(C)=CCC/C(C)=C/CC/C(C)=C/CC/C(C)=C/Cn1cnc2c1C(=N)N(C)CN2C`, the MIC was 3.13 µg/mL (≈ 7.15 µM) in experiment [1], > 32 µg/mL in experiment [4], 16 µg/mL (≈ 36.6 µM) in experiment [8] and 16 µg/mL (≈ 36.6 µM) in experiment [11]. Further, the IC50 in experiment [2] stood at 3.36 µM; in experiment [6], 2.51 µM; in experiment [7] it was 5.16 µM; in experiment [10], 3.15 µM. The compound also showed an inhibition at 6.25 µg/mL in experiment [9] of 99%.

Consider `Cc1ncc([N+](=O)[O-])n1CCO` [METRONIDAZOLE], for which the MIC in [3] is 1 µg/mL (≈ 5.84 µM); in experiment [5], 0.5 µg/mL (≈ 2.92 µM).

Consider `CO/N=c1\[nH]cnc2c1[n+](C/C=C(\C)CC/C=C(\C)CC/C=C(\C)CCC=C(C)C)cn2CCC#N`, for which the MIC in experiment [1] is > 6.25 µg/mL; in experiment [4], > 32 µg/mL; in experiment [8], 4 µg/mL. Moreover, the IC50 in experiment [2] was 3.33 µM; in experiment [6] it was 3.96 µM; in experiment [7] it was 11.4 µM; in experiment [10], 5.36 µM. The inhibition at 6.25 µg/mL in [9] is 100%.

As to `C=CCn1c[n+](C/C=C(\C)CC/C=C(\C)CC/C=C(\C)CCC=C(C)C)c2/c(=N/OC)[nH]cnc21`, the MIC in experiment [1] is 3.13 µg/mL; in experiment [4] it was > 32 µg/mL; in [8] it was > 32 µg/mL. Moreover, the IC50 in experiment [2] is 1.39 µM; in experiment [6] it was 1.25 µM; in experiment [7], 4.61 µM; in [10], 2.94 µM. In experiment [9], this compound gave an inhibition at 6.25 µg/mL of 100%.

With `C/N=c1\ncn(C)c2ncn(C/C=C(\C)CC/C=C(\C)CC/C=C(\C)CCC=C(C)C)c12`, the MIC in experiment [1] stood at 3.13 µg/mL (≈ 7.18 µM); in experiment [4] it was 16 µg/mL (≈ 36.7 µM); in experiment [8], 3 µg/mL (≈ 6.89 µM). The IC50 in [2], in experiment [6], in experiment [7] and in [10] was > 80 µM each time. In addition, the inhibition at 6.25 µg/mL in experiment [9] is 94%.

With `CC(C)=CCC/C(C)=C/CC/C(C)=C/CC/C(C)=C/C[n+]1cn(C)c2ncnc(N)c21`, the IC50 stood at 3.17 µM in experiment [2], 2.79 µM in [6], 20.3 µM in experiment [7] and 3.06 µM in experiment [10]. The MIC in experiment [4] was > 32 µg/mL; in [8], 32 µg/mL; in [11] it was > 16 µg/mL.

Turning to `CC(C)=CCC/C(C)=C/CC/C(C)=C/CC/C(C)=C/C[n+]1cn(C)c2nc[nH]/c(=N\OC(C)(C)C)c21`, the MIC in experiment [1] is 3.13 µg/mL; in [4], > 32 µg/mL; in [8] it was 24 µg/mL; in [11] it was 2 µg/mL. Moreover, the IC50 in [2] was 4.87 µM; in experiment [6] it was 2.09 µM; in experiment [7], 8.4 µM; in [10] it was 3.86 µM. For the same compound, the inhibition at 6.25 µg/mL in [9] is 100%.

Turning to `CO/N=c1\[nH]cnc2c1[n+](C/C=C(\C)CC/C=C(\C)CC/C=C(\C)CCC=C(C)C)cn2Cc1ccccc1`, the MIC was 1.56 µg/mL in experiment [1], > 32 µg/mL in experiment [4] and > 32 µg/mL in experiment [8]. The IC50 in experiment [2] came out at 1.07 µM; in [6] it was 1.04 µM; in experiment [7], 3.4 µM; in [10], 2.24 µM. Besides, at 6.25 µg/mL the inhibition in experiment [9] was 99%.

In the case of `CC(C)=CCC/C(C)=C/CC/C(C)=C/CC/C(C)=C/Cn1cnc2c1c(=N)ncn2C`, the IC50 in experiment [2] came to 6.4 µM; in experiment [6], 6.78 µM; in [7] it was 12.3 µM; in [10], 7.77 µM. Moreover, the values for the MIC in experiment [4], in experiment [8] and in [11] were 8 µg/mL (≈ 19 µM), 4 µg/mL (≈ 9.49 µM) and 2 µg/mL (≈ 4.74 µM), respectively. In [9], this compound returned an inhibition at 6.25 µg/mL of 84%.

For the compound `CO/N=c1\[nH]cnc2c1[n+](C/C=C(\C)CC/C=C(\C)CC/C=C(\C)CCC=C(C)C)cn2C`, the IC50 in experiment [2] amounted to 1.42 µM; in [6] it was 1.11 µM; in experiment [7], 7.38 µM; in experiment [10], 1.91 µM. Moreover, the MIC was 8 µg/mL in experiment [3]; 16 µg/mL in experiment [4]; 8 µg/mL in [5]; 4 µg/mL in experiment [12]; > 32 µg/mL in [13]; 4 µg/mL in [8]. Besides, the minimal inhibitory concentration (MIC) came to 8 µg/mL in experiment [14] and 2 µg/mL in [11].

As to `CO/N=c1\[nH]cnc2c1[n+](C/C=C(\C)CC/C=C(\C)CCC=C(C)C)cn2C`, the MIC in experiment [1] was 3.13 µg/mL; in experiment [3] it was 16 µg/mL; in [4], 16 µg/mL; in experiment [5], 16 µg/mL; in experiment [8], 8 µg/mL; in experiment [11], 8 µg/mL. The IC50 was 1.32 µM in [2], 1.24 µM in [6], 40.4 µM in [7] and 1.16 µM in [10]. For the same compound, at 6.25 µg/mL the inhibition in [9] was 99%.

As for `Cn1c[n+](Cc2ccccc2)c2c(N)ncnc21.[Cl-]`, the IC50 in [2], in experiment [6], in [7] and in experiment [10] was > 80 µM each time. In addition, the MIC in [3], in experiment [4], in experiment [5] and in experiment [8] was > 32 µg/mL each time. This compound also came in with an inhibition at 6.25 µg/mL in experiment [9] of 0%.

On to `C/C(=C\C[n+]1cn(C)c2ncnc(N)c21)CCCC(C)CCCC(C)CCCC(C)C` (stereo not given), for which the MIC in experiment [1] was 6.25 µg/mL; in [4], > 32 µg/mL; in experiment [8], 4 µg/mL. For the same compound, the IC50 in [2] came out at 3.18 µM; in experiment [6], 2.41 µM; in experiment [7], 11.3 µM; in experiment [10] it was 5.82 µM. The compound further registered an inhibition at 6.25 µg/mL in [9] of 99%.

As to `CO/N=c1\[nH]cnc2c1[n+](C/C=C(\C)CC/C=C(\C)CC/C=C(\C)CCC=C(C)C)cn2C(c1ccccc1)c1ccccc1`, the MIC is 3.13 µg/mL in experiment [1], > 32 µg/mL in experiment [4] and 8 µg/mL in experiment [8]. The IC50 worked out at 1.97 µM in experiment [2], 2.6 µM in [6], 4.75 µM in [7] and 3.54 µM in experiment [10]. For the same compound, at 6.25 µg/mL the inhibition in [9] was 99%.

On to `CC(C)=CCC/C(C)=C/CC/C(C)=C/CC/C(C)=C/Cn1cnc2ncnc(N)c21`, for which the MIC is 1.56 µg/mL (≈ 3.83 µM) in experiment [1], > 32 µg/mL in experiment [4], > 32 µg/mL in [8] and > 16 µg/mL in experiment [11]. Also, the IC50 in [2] turned out to be 3.6 µM; in experiment [6], 2.78 µM; in experiment [7], 7.24 µM; in [10] it was 2.88 µM. Also, 6.25 µg/mL produced 99% inhibition in [9].

As for `CC(C)=CCC/C(C)=C/CC/C(C)=C/CC/C(C)=C/C[n+]1cn(C)c2nc[nH]/c(=N\OCc3ccccc3)c21`, the MIC in experiment [1] is 3.13 µg/mL; in [3] it was 16 µg/mL; in experiment [4], > 32 µg/mL; in [5], 8 µg/mL; in experiment [8], 6 µg/mL; in experiment [11] it was 1 µg/mL. For the same compound, the IC50 in [2] was 6.79 µM; in experiment [6] it was 8.24 µM; in [7], 20.9 µM; in experiment [10], 14 µM. At 6.25 µg/mL the inhibition in [9] was 99%.
